From ChEMBL document CHEMBL5678805, “Intermittent administration of MEK inhibitor GDC-0973 plus PI3K inhibitor GDC-0941 triggers robust apoptosis and tumor growth inhibition” (Cancer Res, 2012)
Active and inactive are the calls of the source. The rule behind the calls is not given here.

Tests used:
[1] = target: Dual specificity tyrosine-phosphorylation-regulated kinase 2 (Homo sapiens, UniProt Q92630); test: Inhibition of DYRK2 (unknown origin)
Focal adhesion kinase 1 = Focal adhesion kinase 1 (Homo sapiens, UniProt Q05397); test: Inhibition of FAK (unknown origin)
[2] = target: Insulin-like growth factor 1 receptor (Homo sapiens, UniProt P08069); test: Inhibition of IGF1R (unknown origin)
Sequence of Insulin-like growth factor 1 receptor (P08069 31-736 limits assumed): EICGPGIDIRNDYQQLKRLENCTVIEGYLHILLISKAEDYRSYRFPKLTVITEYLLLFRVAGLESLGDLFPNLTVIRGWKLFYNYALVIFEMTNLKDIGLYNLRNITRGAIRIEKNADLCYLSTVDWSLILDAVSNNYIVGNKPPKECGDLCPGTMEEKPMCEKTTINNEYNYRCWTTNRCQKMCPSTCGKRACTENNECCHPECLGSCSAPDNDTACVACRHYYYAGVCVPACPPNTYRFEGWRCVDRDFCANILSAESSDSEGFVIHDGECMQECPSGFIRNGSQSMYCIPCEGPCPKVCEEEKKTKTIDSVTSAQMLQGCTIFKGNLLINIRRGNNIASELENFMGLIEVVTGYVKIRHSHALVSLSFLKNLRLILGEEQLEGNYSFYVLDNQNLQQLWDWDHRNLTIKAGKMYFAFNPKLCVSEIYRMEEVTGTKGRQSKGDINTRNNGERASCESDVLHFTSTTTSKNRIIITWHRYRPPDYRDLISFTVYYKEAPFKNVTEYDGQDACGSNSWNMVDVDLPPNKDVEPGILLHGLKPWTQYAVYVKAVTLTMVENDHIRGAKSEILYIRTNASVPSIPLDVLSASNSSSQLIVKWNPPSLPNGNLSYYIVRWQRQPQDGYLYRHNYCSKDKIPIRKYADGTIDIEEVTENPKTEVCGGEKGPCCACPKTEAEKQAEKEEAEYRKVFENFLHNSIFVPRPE
Sequence of Insulin-like growth factor 1 receptor (P08069 741-1367 limits assumed): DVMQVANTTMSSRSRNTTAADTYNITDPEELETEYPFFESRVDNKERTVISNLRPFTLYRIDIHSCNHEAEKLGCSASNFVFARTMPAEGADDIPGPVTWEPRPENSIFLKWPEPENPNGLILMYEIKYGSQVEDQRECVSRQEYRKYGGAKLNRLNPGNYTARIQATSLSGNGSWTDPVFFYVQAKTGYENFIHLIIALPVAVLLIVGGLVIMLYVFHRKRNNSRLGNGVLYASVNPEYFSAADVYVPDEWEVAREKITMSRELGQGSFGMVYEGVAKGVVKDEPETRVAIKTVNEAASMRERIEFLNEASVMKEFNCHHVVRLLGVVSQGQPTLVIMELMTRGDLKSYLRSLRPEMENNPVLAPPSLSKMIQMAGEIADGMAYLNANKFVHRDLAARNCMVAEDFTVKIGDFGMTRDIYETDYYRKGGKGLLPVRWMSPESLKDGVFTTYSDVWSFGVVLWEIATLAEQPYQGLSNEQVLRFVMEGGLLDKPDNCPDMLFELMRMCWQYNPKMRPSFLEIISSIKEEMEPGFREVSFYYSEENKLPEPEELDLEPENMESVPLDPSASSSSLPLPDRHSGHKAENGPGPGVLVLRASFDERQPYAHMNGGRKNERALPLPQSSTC

[3] = target: Serine/threonine-protein kinase 10 (Homo sapiens, UniProt O94804); test: Inhibition of LOK (unknown origin)
Sequence of Serine/threonine-protein kinase 10 (O94804 whole entry): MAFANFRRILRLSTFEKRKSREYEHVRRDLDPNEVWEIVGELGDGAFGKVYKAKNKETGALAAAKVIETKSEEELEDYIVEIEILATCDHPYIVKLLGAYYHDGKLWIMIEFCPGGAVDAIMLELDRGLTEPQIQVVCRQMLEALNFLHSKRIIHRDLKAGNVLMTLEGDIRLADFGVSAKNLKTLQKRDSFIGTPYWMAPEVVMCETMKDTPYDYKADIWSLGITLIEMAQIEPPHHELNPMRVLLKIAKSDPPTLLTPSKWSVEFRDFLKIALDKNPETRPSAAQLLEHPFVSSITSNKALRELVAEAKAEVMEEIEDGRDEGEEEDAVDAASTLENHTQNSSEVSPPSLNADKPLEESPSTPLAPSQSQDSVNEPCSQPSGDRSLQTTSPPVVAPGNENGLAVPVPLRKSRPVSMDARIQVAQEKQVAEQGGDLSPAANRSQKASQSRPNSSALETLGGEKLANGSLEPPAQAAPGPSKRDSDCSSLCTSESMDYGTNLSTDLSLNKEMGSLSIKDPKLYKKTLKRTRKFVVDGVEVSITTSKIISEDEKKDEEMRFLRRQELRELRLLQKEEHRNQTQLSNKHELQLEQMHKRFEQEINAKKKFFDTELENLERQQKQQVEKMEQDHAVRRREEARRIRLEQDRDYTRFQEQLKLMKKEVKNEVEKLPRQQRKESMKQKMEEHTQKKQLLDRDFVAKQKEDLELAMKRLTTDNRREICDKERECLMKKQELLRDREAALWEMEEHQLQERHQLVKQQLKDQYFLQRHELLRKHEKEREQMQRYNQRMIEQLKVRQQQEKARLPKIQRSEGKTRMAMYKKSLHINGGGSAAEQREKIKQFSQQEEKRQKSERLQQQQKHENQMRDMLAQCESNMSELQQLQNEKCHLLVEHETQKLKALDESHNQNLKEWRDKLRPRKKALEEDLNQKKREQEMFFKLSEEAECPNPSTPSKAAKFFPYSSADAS

[4] = target: MAP kinase-activated protein kinase 2 (Homo sapiens, UniProt P49137); test: Inhibition of MAPKAP2 (unknown origin)
Sequence of MAP kinase-activated protein kinase 2 (P49137 whole entry): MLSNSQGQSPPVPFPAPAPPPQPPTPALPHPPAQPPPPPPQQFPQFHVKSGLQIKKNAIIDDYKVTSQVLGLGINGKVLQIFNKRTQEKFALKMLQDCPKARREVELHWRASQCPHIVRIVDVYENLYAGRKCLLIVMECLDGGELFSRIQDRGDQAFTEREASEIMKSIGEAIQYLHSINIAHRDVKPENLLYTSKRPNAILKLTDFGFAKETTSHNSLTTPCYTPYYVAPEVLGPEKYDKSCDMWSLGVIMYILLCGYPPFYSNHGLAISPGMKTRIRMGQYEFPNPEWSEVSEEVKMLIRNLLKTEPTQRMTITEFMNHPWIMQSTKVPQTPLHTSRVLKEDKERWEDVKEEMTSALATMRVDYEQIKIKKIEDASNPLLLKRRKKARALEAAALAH

[5] = target: Platelet-derived growth factor receptor alpha (Homo sapiens, UniProt P16234); test: Inhibition of PDGFRalpha (unknown origin)
Sequence of Platelet-derived growth factor receptor alpha (P16234 whole entry): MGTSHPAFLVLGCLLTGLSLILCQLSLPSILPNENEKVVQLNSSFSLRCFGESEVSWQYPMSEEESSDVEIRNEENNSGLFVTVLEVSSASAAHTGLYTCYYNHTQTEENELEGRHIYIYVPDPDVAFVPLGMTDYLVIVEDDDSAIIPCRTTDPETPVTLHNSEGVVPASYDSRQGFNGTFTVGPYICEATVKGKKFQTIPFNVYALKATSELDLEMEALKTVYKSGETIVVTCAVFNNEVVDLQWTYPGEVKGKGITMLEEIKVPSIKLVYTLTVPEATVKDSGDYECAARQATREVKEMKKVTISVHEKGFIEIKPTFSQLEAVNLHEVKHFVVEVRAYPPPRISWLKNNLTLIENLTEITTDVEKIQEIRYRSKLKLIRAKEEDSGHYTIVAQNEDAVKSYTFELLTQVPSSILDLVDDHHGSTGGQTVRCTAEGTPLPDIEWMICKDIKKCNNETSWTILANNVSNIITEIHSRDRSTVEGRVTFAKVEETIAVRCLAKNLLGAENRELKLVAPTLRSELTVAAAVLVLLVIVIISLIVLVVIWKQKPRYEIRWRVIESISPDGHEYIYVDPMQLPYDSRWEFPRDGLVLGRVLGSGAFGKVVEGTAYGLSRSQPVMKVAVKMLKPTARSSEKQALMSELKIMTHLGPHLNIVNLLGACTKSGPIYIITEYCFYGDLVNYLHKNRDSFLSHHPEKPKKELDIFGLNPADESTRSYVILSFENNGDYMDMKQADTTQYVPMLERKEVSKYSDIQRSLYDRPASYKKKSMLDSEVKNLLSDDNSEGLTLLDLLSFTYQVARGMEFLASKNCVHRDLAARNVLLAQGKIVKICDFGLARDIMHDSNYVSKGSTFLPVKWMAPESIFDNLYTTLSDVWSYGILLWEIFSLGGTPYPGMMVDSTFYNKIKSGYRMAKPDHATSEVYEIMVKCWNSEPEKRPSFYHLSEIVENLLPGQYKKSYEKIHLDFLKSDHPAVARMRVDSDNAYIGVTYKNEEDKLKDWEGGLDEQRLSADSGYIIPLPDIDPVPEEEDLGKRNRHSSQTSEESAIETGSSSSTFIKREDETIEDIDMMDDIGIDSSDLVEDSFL

[6] = target: Serine/threonine-protein kinase pim-2 (Homo sapiens, UniProt Q9P1W9); test: Inhibition of PIM2 (unknown origin)
Sequence of Serine/threonine-protein kinase pim-2 (Q9P1W9 whole entry): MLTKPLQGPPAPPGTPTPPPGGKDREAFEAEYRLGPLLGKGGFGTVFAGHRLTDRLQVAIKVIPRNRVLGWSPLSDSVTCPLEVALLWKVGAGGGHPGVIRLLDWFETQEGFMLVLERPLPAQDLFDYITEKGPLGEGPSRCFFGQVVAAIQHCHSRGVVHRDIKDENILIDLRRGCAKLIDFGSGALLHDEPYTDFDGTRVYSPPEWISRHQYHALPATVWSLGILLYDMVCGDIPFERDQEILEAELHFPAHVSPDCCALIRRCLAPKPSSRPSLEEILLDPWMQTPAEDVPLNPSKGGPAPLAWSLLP

[7] = target: BDNF/NT-3 growth factors receptor (Homo sapiens, UniProt Q16620); test: Inhibition of TrkB (unknown origin)
Sequence of BDNF/NT-3 growth factors receptor (Q16620 whole entry): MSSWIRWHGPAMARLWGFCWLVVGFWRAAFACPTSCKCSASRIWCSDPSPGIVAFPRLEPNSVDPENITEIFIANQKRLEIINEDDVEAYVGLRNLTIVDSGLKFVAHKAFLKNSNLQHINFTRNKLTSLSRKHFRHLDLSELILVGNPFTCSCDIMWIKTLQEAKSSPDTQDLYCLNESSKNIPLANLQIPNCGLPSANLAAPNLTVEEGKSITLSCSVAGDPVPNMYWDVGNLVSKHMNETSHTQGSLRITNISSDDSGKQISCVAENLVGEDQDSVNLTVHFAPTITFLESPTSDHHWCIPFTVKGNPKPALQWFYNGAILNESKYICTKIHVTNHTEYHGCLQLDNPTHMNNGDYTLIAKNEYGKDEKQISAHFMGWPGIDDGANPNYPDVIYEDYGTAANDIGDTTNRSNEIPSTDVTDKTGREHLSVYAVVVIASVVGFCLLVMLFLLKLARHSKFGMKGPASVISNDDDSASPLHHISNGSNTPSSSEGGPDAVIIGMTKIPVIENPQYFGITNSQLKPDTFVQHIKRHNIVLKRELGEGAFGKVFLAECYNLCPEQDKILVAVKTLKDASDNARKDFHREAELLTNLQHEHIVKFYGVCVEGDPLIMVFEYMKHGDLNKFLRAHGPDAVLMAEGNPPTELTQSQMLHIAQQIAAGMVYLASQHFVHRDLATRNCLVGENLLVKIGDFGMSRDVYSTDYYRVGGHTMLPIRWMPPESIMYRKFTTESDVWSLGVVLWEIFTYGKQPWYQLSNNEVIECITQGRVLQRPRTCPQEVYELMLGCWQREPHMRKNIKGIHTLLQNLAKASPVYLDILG

[8] = target: Serine/threonine-protein kinase WNK2 (Homo sapiens, UniProt Q9Y3S1); test: Inhibition of WNK2 (unknown origin)
[9] = Antitumor activity against human MOLM16 cells harboring FLT3 T227M mutant xenografted in mouse assessed as tumor growth inhibition at 5 mg/kg, po; assay type: functional, MOLM-16; conditions: read-out: TGI
In short: (§1)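 Human tumor xenografts in mice were dosed orally at the indicated mg/kg. Tumor volume was measured with calipers as (L×W×W)/2. %TGI = 100 × [1 − (AUC treatment/d)/(AUC vehicle/d)], using the area under the fitted tumor-growth curve per day for each dose group relative to vehicle.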

DLD-1 = test: Antitumor activity against human DLD-1 cells harboring KRAS G13D/IDH1 G97D/SMO T640A/APC I1417 mutant xenografted in mouse assessed as tumor growth inhibition at 5 mg/kg, po; assay type: functional; conditions: read-out: TGI
In short: (§2)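 Single-agent dose ranging in human tumor xenograft mice at 2.5, 5 or 10 mg/kg oral. Tumor volume was measured by caliper as (L×W×W)/2. %TGI = 100×[1 − AUC(treatment/d)/AUC(vehicle/d)] from the fitted growth curve per dose group, relative to vehicle.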

HCT-116 = test: Antitumor activity against human HCT-116 cells harboring KRAS G13D/PIK3CA […]/CTNNB1 S45del/CDKN2A G23fs mutant xenografted in mouse assessed as tumor growth inhibition at 5 mg/kg, po; assay type: functional; conditions: read-out: TGI; in short: as §2
LoVo = test: Antitumor activity against human LoVo cells harboring KRAS G13D/CDKN2A P48L/FBXW7 R505C/MSH2/SMO G16_L17insLL/A324T/NF1 R1276Q/Y1607fs17/APC1114 mutant xenografted in mouse assessed as tumor growth inhibition at 5 mg/kg, po; assay type: functional; conditions: read-out: TGI; in short: as §2
537-mel = test: Antitumor activity against human 537-mel cells harboring PTEN null mutation xenografted in mouse assessed as tumor growth inhibition at 10 mg/kg, po; assay type: functional; conditions: read-out: TGI
In short: (§3)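 Mice carrying human tumor xenografts dosed orally once daily for 21 consecutive days. Tumor volume measured by calipers as (L×W×W)/2. %TGI = 100×[1 − AUC(treatment/day)/AUC(vehicle/day)], using the area under the fitted growth curve relative to vehicle.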

A-375 [10] = test: Antitumor activity against human A-375 cells harboring BRAF V600E/CDKN2A E61 mutant xenografted in mouse assessed as tumor growth inhibition at 2.5 mg/kg, po; assay type: functional; conditions: A-375, read-out: TGI; in short: as §3
A-375 [11] = test: Antitumor activity against human A-375 cells harboring BRAF V600E/CDKN2A E61 mutant xenografted in mouse assessed as tumor growth inhibition at 5 mg/kg, po; assay type: functional; conditions: A-375, read-out: TGI; in short: as §3
[12] = Antitumor activity against human A375.X1 cells harboring BRAF V600E/CDKN2A E61 mutant xenografted in mouse assessed as tumor growth inhibition at 5 mg/kg, po; assay type: functional; conditions: A375.X1, read-out: TGI; in short: as §2
NCI-H460 = test: Antitumor activity against human NCI-H460 cells harboring KRAS Q61H/PIK3CA E545K/LKB1 Q37/CDKN2A mutant xenografted in mouse assessed as tumor growth inhibition at 10 mg/kg, po; assay type: functional; conditions: read-out: TGI; in short: as §1
[13] = Antitumor activity against human A375.X1 cells xenografted in mouse assessed as tumor growth inhibition at 20 mg/kg, po administered every third day for 21 days; assay type: functional; conditions: A375.X1, 504 h, time 21 day, read-out: TGI
In short: (§4)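 Human tumor xenografts in mice. Drugs given orally, as single agents or combined with the PI3K inhibitor. Schedules were daily (QD) or every third day (Q3D) over 21 days. Tumor volume was measured by caliper as (L×W×W)/2. %TGI = 100×[1 − AUC(treatment/d)/AUC(vehicle/d)] from fitted growth curves, with group means. Tumor lysates were immunoblotted for pS6.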

[14] = Antitumor activity against human A375.X1 cells xenografted in mouse assessed as tumor growth inhibition at 15 mg/kg, po administered every third day for 21 days; assay type: functional; conditions: A375.X1, 504 h, time 21 day, read-out: TGI; in short: as §4
NCI-H2122 = test: Antitumor activity against human NCI-H2122 cells xenografted in mouse assessed as tumor growth inhibition at 15 mg/kg, po administered every third day for 21 days; assay type: functional; conditions: NCI-H2122, 504 h, time 21 day, read-out: TGI
In short: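 Dosing was oral, every third day (Q3D) across 21 days, with single agents or the MEK plus PI3K combination in NCI-H2122 xenograft mice. Tumor volume was calculated as (L×W×W)/2 from caliper measurements. %TGI was derived from fitted-curve AUC per day relative to vehicle, with body weight monitored.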

888-mel [15] = test: Inhibition of S6 phosphorylation in human 888-mel cells preincubated with compound for 24 hrs followed by compound washout and measured after 2 hrs in presence of 4-(2-(1H-indazol-4-yl)-6-((4-(methylsulfonyl)piperazin-1-yl)methyl)thieno[3,2-d]pyrimidin-4-yl)morpholine by immunoblotting analysis; assay type: cell-based
888-mel [16] = test: Upregulation of Bim level in human 888-mel cells incubated for 24 hrs by immunoblotting analysis; assay type: functional, cell-based
A2058 [17] = test: Antitumor activity against human A2058 cells harboring BRAF V600E/PTEN deletion mutant xenografted in mouse assessed as suppression of ERK phosphorylation at 15 mg/kg, po administered every third day for 21 days and measured after 72 hrs post dose in presence of 4-(2-(1H-indazol-4-yl)-6-((4-(methylsulfonyl)piperazin-1-yl)methyl)thieno[3,2-d]pyrimidin-4-yl)morpholine by Western blot analysis; assay type: functional, organism-based; conditions: time 576.0 hrs
A2058 [18] = test: Antitumor activity against human A2058 cells harboring BRAF V600E/PTEN deletion mutant xenografted in mouse assessed as suppression of AKT phosphorylation at 15 mg/kg, po administered every third day for 21 days and measured after 72 hrs post dose in presence of 4-(2-(1H-indazol-4-yl)-6-((4-(methylsulfonyl)piperazin-1-yl)methyl)thieno[3,2-d]pyrimidin-4-yl)morpholine by Western blot analysis; assay type: functional, organism-based; conditions: time 576.0 hrs
A2058 [19] = test: Antitumor activity against human A2058 cells harboring BRAF V600E/PTEN deletion mutant xenografted in mouse assessed as decrease in cyclin D1 level at 15 mg/kg, po administered every third day for 21 days and measured after 72 hrs post dose in presence of 4-(2-(1H-indazol-4-yl)-6-((4-(methylsulfonyl)piperazin-1-yl)methyl)thieno[3,2-d]pyrimidin-4-yl)morpholine by Western blot analysis; assay type: functional, organism-based; conditions: time 576.0 hrs

O=C(c1ccc(F)c(F)c1Nc1ccc(I)cc1F)N1CC(O)([C@@H]2CCCCN2)C1 [COBIMETINIB]
IC50 [1]: > 10 µM | IC50 (Focal adhesion kinase 1): > 10 µM | IC50 [2]: > 10 µM | IC50 [3]: > 10 µM | IC50 [4]: > 10 µM | IC50 [5]: > 10 µM | IC50 [6]: > 10 µM | IC50 [7]: > 10 µM | IC50 [8]: > 10 µM | inhibition in vivo at 5 mg/kg [9]: 30% | inhibition in vivo at 5 mg/kg (DLD-1): 50.2% | inhibition in vivo at 5 mg/kg (HCT-116): 68.7% | inhibition in vivo at 5 mg/kg (LoVo): 73% | inhibition in vivo at 10 mg/kg (537-mel): 96% | inhibition in vivo at 2.5 mg/kg (A-375 [10]): 98% | inhibition in vivo at 5 mg/kg (A-375 [11]): 120% | inhibition in vivo at 5 mg/kg [12]: 106% | inhibition in vivo at 10 mg/kg (NCI-H460): 9% | inhibition in vivo at 20 mg/kg [13]: 94% | inhibition in vivo at 15 mg/kg [14]: 75% | inhibition in vivo at 15 mg/kg (NCI-H2122): 71% | inhibition (888-mel [15]): Active | Activity (888-mel [16]): Active | Activity (A2058 [17]): Active | Activity (A2058 [18]): Active | Activity (A2058 [19]): Active
